Measured values as given in paper PMC9924264 (Journal of Medicinal Chemistry, 2023).

Experiments:
BMPR1A (ALK3) = BMPR1A (ALK3) (Homo sapiens, UniProt P36894); test: ThermoFisher SelectScreen LanthaScreen assay; format: binding; settings: ALK3 vs BMPR2
[1] = Metabolic stability in mouse liver microsomes; format: in vitro ADME; settings: compared with analogue (CDD-1115 for CDD-1281, CDD-1431 for CDD-1653)
TGFBR1 (ALK5) = molecular target: T1, TGFBR1 (ALK5) (Homo sapiens, UniProt P36897); test: ThermoFisher SelectScreen LanthaScreen assay; format: binding; settings: ALK5 vs BMPR2
T1 sequence (P36897 34-503): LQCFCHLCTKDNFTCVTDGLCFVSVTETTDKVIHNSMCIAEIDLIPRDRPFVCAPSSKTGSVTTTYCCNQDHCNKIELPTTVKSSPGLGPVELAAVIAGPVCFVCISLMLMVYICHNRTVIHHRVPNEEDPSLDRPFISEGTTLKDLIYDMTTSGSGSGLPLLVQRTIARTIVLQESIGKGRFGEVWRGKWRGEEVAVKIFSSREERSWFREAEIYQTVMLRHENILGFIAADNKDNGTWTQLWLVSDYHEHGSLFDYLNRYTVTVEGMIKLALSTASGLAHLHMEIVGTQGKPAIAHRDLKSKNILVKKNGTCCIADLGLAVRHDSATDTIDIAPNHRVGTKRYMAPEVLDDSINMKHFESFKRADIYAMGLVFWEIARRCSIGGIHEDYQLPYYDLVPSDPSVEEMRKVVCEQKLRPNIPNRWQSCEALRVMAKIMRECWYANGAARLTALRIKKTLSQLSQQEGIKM

[2] = tested on: pSMAD1/5 in human umbilical vein endothelial cells (HUVECs); test: pSMAD1/5 Western blot, BMP9-stimulated HUVECs; format: cell-based; settings: 25 μM, 30 min pretreatment, 0.5 ng/mL BMP9 15 min
Method in brief: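 HUVECs, about 3 × 10^5 per well, starved overnight in Kaighn's F-12 with 0.5% FBS and 30 μg/mL endothelial cell growth supplement. Pretreated with inhibitors for 30 min, then given 0.5 ng/mL BMP9 for 15 min. Lysed with protease and phosphatase inhibitors. SDS-PAGE immunoblot for pSMAD1/5, SMAD1, SMAD5 and GAPDH, with densitometry. n = 3 biological replicates; one-way ANOVA with Tukey post hoc test.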

[3] = Metabolic stability in human liver microsomes; format: in vitro ADME; settings: compared with analogue (CDD-1115 for CDD-1281, CDD-1431 for CDD-1653)
Method in brief: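 Human liver microsomes (0.5 mg protein/mL) incubated at 37 °C with test compound (2.0 μM) and NADPH cofactor (1.0 mM). Samples taken at 0, 30 and 60 min, in duplicate. […] Half-life was compared with that of the paired structural analogue.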

BMPR2 = molecular target: T2, BMPR2 (Homo sapiens, UniProt Q13873); test: ThermoFisher SelectScreen LanthaScreen assay; format: binding; settings: than CDD-1115
T2 sequence (Q13873 27-1038): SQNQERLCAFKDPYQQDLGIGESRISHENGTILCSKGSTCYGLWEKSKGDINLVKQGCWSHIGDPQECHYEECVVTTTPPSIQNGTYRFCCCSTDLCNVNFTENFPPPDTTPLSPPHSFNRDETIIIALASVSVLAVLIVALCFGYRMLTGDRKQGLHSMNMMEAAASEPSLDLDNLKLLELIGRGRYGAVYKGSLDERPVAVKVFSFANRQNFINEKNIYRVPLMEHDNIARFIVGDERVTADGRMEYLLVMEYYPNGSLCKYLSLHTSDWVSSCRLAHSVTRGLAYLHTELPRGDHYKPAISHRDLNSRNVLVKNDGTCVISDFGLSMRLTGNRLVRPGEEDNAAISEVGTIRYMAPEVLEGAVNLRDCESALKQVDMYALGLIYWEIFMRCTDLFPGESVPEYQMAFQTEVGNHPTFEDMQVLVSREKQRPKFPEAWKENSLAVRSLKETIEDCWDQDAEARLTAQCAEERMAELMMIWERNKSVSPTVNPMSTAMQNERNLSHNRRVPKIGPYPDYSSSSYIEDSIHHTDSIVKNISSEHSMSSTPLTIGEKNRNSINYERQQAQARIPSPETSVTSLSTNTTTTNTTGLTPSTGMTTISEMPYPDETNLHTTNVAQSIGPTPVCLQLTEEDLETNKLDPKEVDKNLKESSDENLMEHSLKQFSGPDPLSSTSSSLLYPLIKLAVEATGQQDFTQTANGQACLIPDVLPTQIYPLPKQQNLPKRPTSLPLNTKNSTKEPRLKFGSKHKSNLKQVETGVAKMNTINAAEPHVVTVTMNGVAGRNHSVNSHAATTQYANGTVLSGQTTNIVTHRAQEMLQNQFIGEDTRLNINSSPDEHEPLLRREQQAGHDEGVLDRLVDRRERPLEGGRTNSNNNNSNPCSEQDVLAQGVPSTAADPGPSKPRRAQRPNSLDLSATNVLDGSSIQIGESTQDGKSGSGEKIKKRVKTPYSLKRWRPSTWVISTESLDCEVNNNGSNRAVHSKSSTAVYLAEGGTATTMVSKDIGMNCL

BMPR1B (ALK6) = BMPR1B (ALK6) (Homo sapiens, UniProt O00238); test: ThermoFisher SelectScreen LanthaScreen assay; format: binding; settings: ALK6 vs BMPR2
Sequence of BMPR1B (ALK6) (O00238 14-502): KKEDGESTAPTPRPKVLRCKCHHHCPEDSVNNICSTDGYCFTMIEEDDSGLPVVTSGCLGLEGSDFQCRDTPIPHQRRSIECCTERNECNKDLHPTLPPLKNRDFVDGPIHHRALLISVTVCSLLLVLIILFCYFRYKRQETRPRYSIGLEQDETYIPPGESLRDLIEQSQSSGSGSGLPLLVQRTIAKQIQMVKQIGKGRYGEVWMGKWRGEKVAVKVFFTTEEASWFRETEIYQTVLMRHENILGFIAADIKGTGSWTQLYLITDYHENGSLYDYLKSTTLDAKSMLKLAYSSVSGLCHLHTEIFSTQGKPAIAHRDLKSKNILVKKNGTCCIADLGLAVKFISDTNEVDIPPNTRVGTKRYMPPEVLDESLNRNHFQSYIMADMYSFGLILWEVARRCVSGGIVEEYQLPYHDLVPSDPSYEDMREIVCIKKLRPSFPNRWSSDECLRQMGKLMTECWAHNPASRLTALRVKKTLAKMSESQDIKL

Sequence of BMPR1A (ALK3) (P36894 24-532): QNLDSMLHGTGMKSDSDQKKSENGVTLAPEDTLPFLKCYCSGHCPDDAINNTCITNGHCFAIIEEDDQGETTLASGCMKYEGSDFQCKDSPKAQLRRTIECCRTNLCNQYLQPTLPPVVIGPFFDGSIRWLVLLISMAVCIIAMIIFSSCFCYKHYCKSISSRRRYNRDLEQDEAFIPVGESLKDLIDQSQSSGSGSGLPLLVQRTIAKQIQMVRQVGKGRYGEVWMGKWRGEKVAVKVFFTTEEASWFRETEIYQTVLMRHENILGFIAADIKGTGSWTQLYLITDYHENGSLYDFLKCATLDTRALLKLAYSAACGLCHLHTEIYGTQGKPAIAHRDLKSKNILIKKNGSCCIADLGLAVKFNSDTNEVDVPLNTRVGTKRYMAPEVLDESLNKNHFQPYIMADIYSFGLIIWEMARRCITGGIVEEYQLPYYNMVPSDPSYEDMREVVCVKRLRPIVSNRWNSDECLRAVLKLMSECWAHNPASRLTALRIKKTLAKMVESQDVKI

In the case of NC(=O)c1cccc(CNC(=O)c2ccc3nc(-c4ccc5cnccc5c4)n(C4CCCC4)c3c2)c1 [CDD-1281, N-(3-Carbamoylbenzyl)-1-cyclopentyl-2-(isoquinolin-6-yl)-1H-benzo[d]imidazole-6-carboxamide], the selectivity (BMPR1A (ALK3)) is reported as over 830×, the “fold increase of half-life in MLM” value [1] is reported as 3.5 fold and the selectivity (TGFBR1 (ALK5)) is reported as over 830×. The “phosphorylation of SMAD1/5 (pSMAD1/5)” value [2] was “significantly decreased”, the “fold increase of half-life in HLM” value [3] was 11.0 fold and the “fold higher potency (IC50)” value (BMPR2) was 1.5 fold. The selectivity (BMPR1B (ALK6)) was over 830×.
